The nature of assay [1]: Binding affinity to subsite A in S1S2 domain of GluA2 receptor expressed in Escherichia coli by crystallography. The essentials: (§1)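 GluA2 S1S2 domain (flip form via N754S, GluA2i) expressed in E. coli Origami B (DE3) cells, IPTG 0.5 mM final at 20°C for 20 h. Purified by Ni-NTA, sizing and ion exchange with glutamate in all buffers. Protein at 0.3 mM with 10 mM glutamate, ligand 5 mM final. Co-crystals grown by hanging drop at 4°C against 16–18% PEG 8K, 0.1 M sodium cacodylate, 0.1–0.15 M zinc acetate, pH 6.5.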

Assay [2] in a line: Binding affinity to subsite B/B' and subsite C/C' in S1S2 domain of GluA2 receptor expressed in Escherichia coli by crystallography. The essentials: as §1
Assay [3] can be described thus: Binding affinity to subsite C/C' in S1S2 domain of GluA2 receptor expressed in Escherichia coli by crystallography. The essentials:
as §1

Activity calls are given as the source filed them. The calls are words filed in the database; no cut-off is given here.

As to `O=C1c2cc3c(cc2OC2CCCN12)OCCO3` (stereo not given), the result in assay [1] and in assay [2] was Active. For the compound `CC1Nc2ccc(Cl)cc2S(=O)(=O)N1` (stereo not given), the outcome in assay [3] was Active.

Consider `NS(=O)(=O)c1cc2c(cc1Cl)NC(C(Cl)Cl)NS2(=O)=O` (stereo not given), for which the outcome in assay [2] was Active. Still for that read-out and setting: then `NS(=O)(=O)c1cc2c(cc1Cl)NC(C1CC3C=CC1C3)NS2(=O)=O` (stereo not given), with “Active”.

Take `COc1ccc(C(=O)N2CCCC2=O)cc1`: the outcome in assay [1] and in assay [2] was Active. With `C=CCSCC1Nc2cc(Cl)c(S(N)(=O)=O)cc2S(=O)(=O)N1` (stereo not given), the outcome in assay [2] was Active. `NS(=O)(=O)c1cc2c(cc1C(F)(F)F)NCNS2(=O)=O`: the result in assay [3] was Active. Still for that read-out and setting: to `NS(=O)(=O)c1cc2c(cc1Cl)NCNS2(=O)=O` belongs “Active”.
